For 3 compounds, IC50 results are on record in ChEMBL document CHEMBL4052605, “Lissoclibadin 1, a Polysulfur Aromatic Alkaloid from the Indonesian Ascidian Lissoclinum cf. badium, Induces Caspase-Dependent Apoptosis in Human Colon Cancer Cells and Suppresses Tumor Growth in Nude Mice” (J Nat Prod, 2017).

What all share (format): functional, cell-based
Test [1] concerns HCT-15. Put plainly: Antiproliferative activity against human HCT15 cells after 24 hrs by WST-1 assay. To be noted: HCT-15, 24 h. The gist of the method: (§1)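 WST-1 viability assay. Cells seeded at 5 × 10^3 per well and grown 24 h, then given lissoclibadins at 0.1−40 μM (etoposide 1.0−100 μM) in triplicate for 24 h. WST-1 added and absorbance read 4 h later at 450 nm, background subtracted at 650 nm. Viability expressed as % of control; IC50 taken as 50% inhibition of viability. Three experiments, mean ± SD.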

The test system of test [2] is HeLa S3. As to the kind of experiment: Antiproliferative activity against human HeLaS3 cells after 24 hrs by WST-1 assay. The conditions noted are these: HeLa S3, 24 h. The gist of the method: as §1
The test system of test [3] is MCF7. Put plainly: Antiproliferative activity against human MCF7 cells after 24 hrs by WST-1 assay. The conditions noted are these: MCF7, 24 h. Summed up:
as §1

Test [4] concerns NCI-H28. Put plainly: Antiproliferative activity against human NCI-H28 cells after 24 hrs by WST-1 assay. The conditions noted are these: NCI-H28, 24 h. Summed up: as §1

On to `COc1c(OC)c2c(c(CCN(C)C)c1SC)SSc1c(CCN(C)C)c(SC)c(OC)c(OC)c1SSc1c(OC)c(OC)c(SC)c(CCN(C)C)c1SSc1c(CCN(C)C)c(SC)c(OC)c(OC)c1SS2`, for which the half-maximal inhibitory concentration (IC50) in test [1] came out at 4.9 µM; in test [2], 6.3 µM; in test [3], 11.8 µM; in test [4] it was 7.1 µM.
`COc1cc([C@@H]2c3cc4c(cc3[C@@H](O[C@@H]3O[C@@H]5CO[C@@H](C)O[C@H]5[C@H](O)[C@H]3O)[C@H]3COC(=O)[C@H]23)OCO4)cc(OC)c1O` [ETOPOSIDE]: the 50% inhibitory concentration (IC50) in test [1] was determined as 19.7 µM; in test [2], 43.1 µM.
For `COc1cc(CCN(C)C)c2c(c1O)SSSSS2` [ISOLISSOCLINOTOXIN B], the half-inhibitory concentration (IC50) in test [1] was found to be 4.2 µM; in test [2] it was 5.9 µM; in test [3], 6.4 µM; in test [4], 6.4 µM.
